Where “and” joins values, the source holds several entries; their conditions need not be identical. Equal values may be shown once.
Assays:
[1] = biological target: Bifunctional dihydrofolate reductase-thymidylate synthase (Plasmodium falciparum K1, UniProt P13922, S108N); assay: Inhibition of the S108N mutant of dihydrofolate reductase (DHFR)
In short: (§1)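 Assay at 25 °C: 50 mM TES pH 7.0, 75 mM β-mercaptoethanol, 1 mg/mL BSA, 100 µM H2folate and 100 µM NADPH. NADPH oxidation followed at 340 nm. Ki derived from IC50 as Ki(1+[S]/Km), assuming competitive inhibition.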

[2] = test system: Bifunctional dihydrofolate reductase-thymidylate synthase (Plasmodium falciparum K1), P13922 [UNDEFINED MUTATION]; assay: Ratio of Inhibition of the C59R+S108N mutant of dihydrofolate reductase (DHFR) to inhibition of wild type dihydrofolate reductase.
Chain of Bifunctional dihydrofolate reductase-thymidylate synthase (Plasmodium falciparum K1), P13922 [UNDEFINED MUTATION] (P13922 whole entry, looked up, stated change not applied): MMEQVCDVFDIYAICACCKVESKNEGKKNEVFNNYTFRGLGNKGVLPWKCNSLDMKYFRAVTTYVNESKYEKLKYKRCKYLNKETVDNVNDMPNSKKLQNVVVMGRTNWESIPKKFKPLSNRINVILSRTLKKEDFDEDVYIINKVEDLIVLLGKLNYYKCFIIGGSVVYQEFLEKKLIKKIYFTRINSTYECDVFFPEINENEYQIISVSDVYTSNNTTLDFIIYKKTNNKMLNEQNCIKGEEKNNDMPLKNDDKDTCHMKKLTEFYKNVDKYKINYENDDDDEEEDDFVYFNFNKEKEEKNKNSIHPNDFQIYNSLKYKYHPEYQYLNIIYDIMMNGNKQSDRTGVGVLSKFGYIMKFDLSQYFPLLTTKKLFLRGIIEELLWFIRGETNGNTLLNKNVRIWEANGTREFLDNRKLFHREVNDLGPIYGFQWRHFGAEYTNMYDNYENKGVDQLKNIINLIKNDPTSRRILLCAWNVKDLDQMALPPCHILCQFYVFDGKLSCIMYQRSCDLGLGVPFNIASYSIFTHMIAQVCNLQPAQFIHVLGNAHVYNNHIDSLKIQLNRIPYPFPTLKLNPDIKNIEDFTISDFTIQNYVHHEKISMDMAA

[3] = biological target: Bifunctional dihydrofolate reductase-thymidylate synthase (Plasmodium falciparum K1) (UniProt P13922); assay: (§2) Inhibition of the wild-type dihydrofolate reductase (DHFR) relative to Pyr.
Chain of Bifunctional dihydrofolate reductase-thymidylate synthase (Plasmodium falciparum K1) (P13922 whole entry, looked up): as the sequence (P13922 whole entry, looked up, stated change not applied) above
In short: (§3)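 Assayed at 25 °C in 50 mM TES pH 7.0, 75 mM β-mercaptoethanol, 1 mg/mL BSA, with 100 µM H2folate and 100 µM NADPH. A340 was followed. Ki was derived from IC50 = Ki(1+[S]/Km), assuming competitive inhibition.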

Plasmodium falciparum [4] = assay: In vitro relative antiplasmodial activity (IC50) compared to Pyr against Plasmodium falciparum TM4/8.2 wild-type; format: functional
[5] = biological target: Bifunctional dihydrofolate reductase-thymidylate synthase (Plasmodium falciparum K1) (UniProt P13922); assay: as §2; in short: as §3; remark: listed apart in the source
Plasmodium falciparum [6] = assay: In vitro antiplasmodial activity (IC50) against Plasmodium falciparum wtTM4/8.2; format: functional, organism-based
[7] = biological target: Bifunctional dihydrofolate reductase-thymidylate synthase (Plasmodium falciparum K1) (UniProt P13922); assay: Inhibition of the C59R+S108N mutant of dihydrofolate reductase (DHFR) relative to Pyr.; in short: as §3
[8] = test system: Bifunctional dihydrofolate reductase-thymidylate synthase (Plasmodium falciparum K1), P13922 [UNDEFINED MUTATION]; assay: Ratio of Inhibition of the S108N mutant of dihydrofolate reductase (DHFR) to inhibition of wild type dihydrofolate reductase.
Plasmodium falciparum [9] = assay: Relative antiplasmodial activity (IC50) compared to Pyr against Plasmodium falciparum K1CB1 DHFR double-mutant (C59R/S108N); format: functional
[10] = biological target: Bifunctional dihydrofolate reductase-thymidylate synthase (Plasmodium falciparum K1, UniProt P13922); assay: Inhibition of the C59R+S108N mutant of dihydrofolate reductase (DHFR); in short: as §1
Chain of Bifunctional dihydrofolate reductase-thymidylate synthase (Plasmodium falciparum K1, UniProt P13922) (P13922 whole entry): as the sequence (P13922 whole entry, looked up, stated change not applied) above

Plasmodium falciparum [11] = assay: IC50 ratio against Plasmodium falciparum K1CB1/TM4; format: functional
[12] = Safety ratio is cytotoxicity to BC cells/IC50 TM4.; format: toxicity, cell-based; settings: human, BC cells (breast cancer); read-out: Safety ratio
In short: (§4)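 Ratio of the cytotoxicity IC50 (KB or BC cells, Skehan protocol) to the antiplasmodial IC50 against TM4/8.2 (wild-type DHFR). […] Label was added after 24 h and cultures ran a further 18-24 h.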

[13] = biological target: Bifunctional dihydrofolate reductase-thymidylate synthase (Plasmodium falciparum K1) (UniProt P13922); assay: Inhibition of Plasmodium falciparum wild-type dihydrofolate reductase (DHFR) relative to Pyrimethamine.
Vero [14] = assay: (§5) Cytotoxicity by the selective inhibition against African green monkey kidney […] (vero cells).; settings: Chlorocebus sabaeus
Plasmodium falciparum [15] = assay: Safety ratio as cytotoxicity in vero cells relative to IC50 TM4; format: functional
KB = assay: Cytotoxicity against human epidermoid carcinoma KB cell.; format: functional, cell-based
BC = assay: Cytotoxicity against human breast cancer cells.; format: functional, cell-based
[16] = Safety ratio is cytotoxicity to KB cells/IC50 TM4.; format: toxicity, cell-based; settings: human, KB cells (epidermoid carcinoma); read-out: Safety ratio; in short: as §4
[17] = Safety ratio is cytotoxicity to BC cells/IC50 K1.; format: toxicity, cell-based; settings: human, BC cells (breast cancer); read-out: Safety ratio
In short: (§6)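 Ratio of the cytotoxicity IC50 (vero, KB or BC cells, Skehan protocol) to the antiplasmodial IC50 against K1CB1 (C59R+S108N DHFR). […] Label was added at 24 h and cultures ran a further 18-24 h. Final DMSO was 0.1%.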

[18] = Safety ratio is cytotoxicity to KB cells/IC50 K1.; format: toxicity, cell-based; settings: human, KB cells (epidermoid carcinoma); read-out: Safety ratio; in short: as §6
[19] = Safety ratio is cytotoxicity to vero cells/IC50 K1.; format: toxicity, cell-based; settings: monkey, read-out: Safety ratio; in short: as §6
Dihydrofolate reductase = biological target: T1, Dihydrofolate reductase (Homo sapiens, UniProt P00374); assay: Cytotoxicity by selective inhibition against human dihydrofolate reductase (DHFR).
T1 sequence (P00374 whole entry): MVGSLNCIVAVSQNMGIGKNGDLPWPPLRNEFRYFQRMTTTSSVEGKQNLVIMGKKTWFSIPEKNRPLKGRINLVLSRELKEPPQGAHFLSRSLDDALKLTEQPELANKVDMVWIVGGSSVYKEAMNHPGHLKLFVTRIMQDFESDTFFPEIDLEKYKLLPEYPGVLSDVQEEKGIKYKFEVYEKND

[20] = biological target: Bifunctional dihydrofolate reductase-thymidylate synthase (Plasmodium falciparum K1) (UniProt P13922); assay: Inhibition of the wild-type dihydrofolate reductase (DHFR) relative to Tmp; in short: as §3
[21] = Safety ratio is cytotoxicity to BC cells/IC50 K1; format: toxicity, cell-based; settings: human, BC cells (breast cancer); read-out: Safety ratio
In short: (§7)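 Safety ratio is the mammalian-cell cytotoxicity IC50 (vero, KB or BC cells) divided by the antiplasmodial IC50 against P. falciparum K1CB1 (C59R+S108N DHFR). Parasites were grown in human erythrocytes (1.5% suspension, 1-2% parasitemia) at 37 °C, 3% CO2, with drug dilutions at 0.1% DMSO final. After 24 h, [3H]hypoxanthine was added for a further 18-24 h. IC50 came from sigmoidal incorporation curves.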

[22] = biological target: Bifunctional dihydrofolate reductase-thymidylate synthase (Plasmodium falciparum K1) (UniProt P13922); assay: Inhibition of S108N mutant dihydrofolate reductase (DHFR)relative to Tmp; in short: as §3
[23] = biological target: Bifunctional dihydrofolate reductase-thymidylate synthase (Plasmodium falciparum K1) (UniProt P13922); assay: Inhibition of the C59R+S108N mutant of dihydrofolate reductase (DHFR)relative to Tmp; in short: as §3
Vero [24] = assay: as §5; format: functional, cell-based; settings: Chlorocebus sabaeus
[25] = Safety ratio is cytotoxicity to KB cells/IC50 K1; format: toxicity, cell-based; settings: human, KB cells (epidermoid carcinoma); read-out: Safety ratio; in short: as §7
Plasmodium falciparum [26] = assay: Relative antiplasmodial activity (IC50) compared to Tmp against Plasmodium falciparum K1CB1 DHFR double-mutant (C59R/S108N); format: functional
Plasmodium falciparum [27] = assay: In vitro relative antiplasmodial activity (IC50) compared to Tmp against Plasmodium falciparum TM4/8.2 wild-type; format: functional
[28] = Safety ratio is cytotoxicity to vero cells/IC50 k1.; format: toxicity, cell-based; settings: monkey, read-out: Safety ratio; in short: as §6
[29] = Safety ratio is cytotoxicity to vero cells/IC50 K1; format: toxicity, cell-based; settings: monkey; in short: as §6
[30] = biological target: Bifunctional dihydrofolate reductase-thymidylate synthase (Plasmodium falciparum K1) (UniProt P13922); assay: Inhibition of the S108N mutant of dihydrofolate reductase (DHFR) relative to Pyr.; in short: as §3
[31] = Safety ratio is cytotoxicity to vero cells/IC50 KI.; format: toxicity, cell-based; settings: monkey, read-out: Safety ratio; in short: as §7

Chain of Bifunctional dihydrofolate reductase-thymidylate synthase (Plasmodium falciparum K1, UniProt P13922, S108N) (P13922 whole entry, looked up, stated change not applied): as the sequence (P13922 whole entry, looked up, stated change not applied) above

Compound | Ki [1] | Ratio [2] | IC50 (Plasmodium falciparum [6]) | Ratio [8] | Ki [10] | Ratio (Plasmodium falciparum [11]) | selectivity ratio [12] | Relative activity [13] | Safety ratio (Plasmodium falciparum [15]) | IC50 (KB) | IC50 (BC) | selectivity ratio [16] | selectivity ratio [18] | selectivity ratio [19] | IC50 (Vero [24]) | also measured
CCc1nc(N)nc(N)c1-c1ccc(Br)cc1 | 31.5 nM | 148 | 50 nM | 105 | 44.3 nM | 500 |  |  |  |  |  |  |  |  |  | Relative activity [3]: 0.5; Relative activity (Plasmodium falciparum [4]): 0.6; Relative activity [5]: 1.1; Relative activity [7]: 0.8; Relative activity (Plasmodium falciparum [9]): 0.8
CCCCCCc1nc(N)nc(N)c1-c1ccccc1 | 1.2 nM | 2.3 | 60 nM | 4 | 0.7 nM | 21.7 | 4470 | 0.5 | 857 | 113000 nM | 268000 nM | 1880 | 87 | 41 |  | IC50 (Vero [14]): 55000 nM; selectivity ratio [17]: 206; Ki (Dihydrofolate reductase): 15000 nM
COc1cc(Cc2cnc(N)nc2N)ccc1OCCCc1ccccc1 | 26.6 nM | 24.5 | 3000 nM | 14.8 | 44.2 nM | 3.9 | 11 |  | 67 | 72000 nM | 32000 nM | 24 |  | 17 | 200000 nM | Relative activity [20]: 0.2; selectivity ratio [21]: 2.7; Relative activity [22]: 0.2; Relative activity [23]: 0.2; selectivity ratio [25]: 6
COc1cc(Cc2cnc(N)nc2N)ccc1OCc1cc(OC)c(OC)c(OC)c1 | 6.2 nM |  | 300 nM |  | 8.7 nM | 92.7 |  |  |  |  |  |  |  |  |  | Relative activity (Plasmodium falciparum [26]): 0.2; Relative activity (Plasmodium falciparum [27]): 0.04
COc1ccc(CCCc2nc(N)nc(N)c2-c2cccc(Cl)c2)cc1 | 4 nM | 2.7 | 400 nM | 1.8 | 6 nM | 6.8 |  | 3.7 |  | 15000 nM | > 500000 nM |  |  |  | 3000 nM | Ki (Dihydrofolate reductase): > 5000 nM
Nc1ncc(Cc2ccc(OCCCOc3cc(Cl)c(Cl)cc3Cl)cc2)c(N)n1 | 23.5 nM | 43.4 | 3000 nM | 26.1 | 39.1 nM | 1.2 |  |  | 15 and >17 | > 50000 nM | > 50000 nM |  |  |  | 45000 nM | Relative activity [20]: 0.09; Relative activity [22]: 0.2; selectivity ratio [28]: 13; Relative activity [23]: 0.2; selectivity ratio [29]: 13
Nc1nc(N)c(-c2cccc(Cl)c2)c(CCOCCCOc2ccccc2)n1 | 1.8 nM | 4.7 | 400 nM | 4.5 | 1.9 nM | 8.3 | 15 | 0.7 | 38 | 8100 nM | 6100 nM | 20 | 2.5 | 4.5 | 15000 nM | selectivity ratio [21]: 1.8
CCc1nc(N)nc(N)c1-c1ccc(C(C)(C)C)cc1 | 66.2 nM | 212 | 600 nM | 110 | 127 nM | 6.5 | 93.3 |  | 172 | 87000 nM | 56000 nM | 145 | 22 |  | 100000 nM | Relative activity [3]: 1; Relative activity (Plasmodium falciparum [4]): 7.5; Relative activity [7]: 2.4; selectivity ratio [17]: 14.4; Relative activity [30]: 2.3; Relative activity (Plasmodium falciparum [9]): 0.1; selectivity ratio [31]: 26

— ChEMBL document CHEMBL1135602 (J Med Chem, 2002)
